Measured values from PubChem BioAssay.
Inconclusive results are not listed. Calls of active or inactive are those of the source.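 Rule for the calls, unless noted: active = RAM network inhibition above 8.4% in each of two replicates, 3 SD over the compound average; inconclusive = above 8.4% inhibition in only one replicate; inactive = 8.4% inhibition or less in each replicate.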

Assays:
[1] = S. cerevisiae growth inhibition in permissive medium (OD615), pilot counter-assay for S. cerevisiae lifespan shortening project, permissive growth control (AID 705;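 active = growth inhibition above 25% in both replicates, a cutoff set 3 SD above the mean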); settings: OD615, 24 h, at 10 µM, stronger effect = higher value
Outline: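 Material: engineered DeaD yeast; Compound: one dose 10 µM, DMSO 0.25% final; Detection: absorbance (optical density) at 615 nm; Buffer or medium: permissive raffinose/galactose medium; Timing: 24 h exposure, 30 °C.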

[2] = S. cerevisiae growth inhibition in restrictive medium, OD615, pilot screen, restrictive growth control, yeast lifespan reduction project (AID 706;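 active = growth inhibition above a set limit, 3 SD over mean compound inhibition, in both replicates, cut at about 43% in these data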;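 note: modified DeaD lifespan yeast strain shifted to restrictive glucose medium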); settings: OD615, 48 h, at 10 µM, stronger effect = higher value
Outline: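 Buffer or medium: restrictive glucose medium (CSMM-D); test system: modified S. cerevisiae; doses: single dose of 10 µM compound final, 0.25% DMSO; schedule: 48 h compound exposure at 30 °C; detection: absorbance (optical density) measured at 615 nm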

[3] = doxorubicin toxicity protection in MRP-1 cells – H69AR cells, CellTiter-Glo, duplicate, MRP-1 activator project, pilot screen (AID 807;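 active = viability increase at or above a cutoff of the median across tested compounds plus 3 SD, cut at about 8.5% in these data, passing the limit was not always enough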;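 note: compound pretreatment 18-22 h then 72 h combined with doxorubicin; 0% = doxorubicin alone and 100% = vehicle without doxorubicin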); settings: H69AR viability with doxorubicin, CellTiter-Glo luminescence; at 10 µM; stronger effect = higher value
[4] = viability of PTEN-null HCT116 cells – cell-based, HCT116 clonal line, CellTiter-Glo, pilot screen (AID 824;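 active = viability at or below 27.92% in each of two runs, the all-compound median minus 4 SD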;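 note: 0% = 20 µM Hyamine control and 100% = vehicle cell control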); settings: HCT116 PTEN-deleted viability, 60 h, at 10 µM, stronger effect = lower value
[5] = RAM pathway blockade in budding yeast – dse1pr::URA3 reporter, 5-FOA selection, pilot screen (AID 869;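 active = inhibition over a set limit, the all-compound mean plus 3 SD, in both replicate runs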;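 note: 0% = DMSO wells with no growth and 100% = 10 µM 1-NA-PP1 with full growth; RAM network block rescues cells from 5-FOA so hits raise OD615 growth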); settings: S. cerevisiae dse1pr::URA3 5-FOA growth, OD615, 2 d; at 10 µM; stronger effect = higher value; strain carries analog-sensitive mutant Cbk1 kinase
[6] = RAM signaling pathway blockade in yeast – S. cerevisiae, Pdr1DBD-CYC8 efflux-inhibited sensitized strain, primary screen (AID 1298);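 note: 0% = DMSO untreated cells without growth and 100% = 10 µM 1-NA-PP1 full growth; higher means more yeast growth rescued from 5-FOA killing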; settings: S. cerevisiae cbk1-as DSE1-URA3 strain, 5-FOA growth OD615, 2 d; at 50 µM; stronger effect = higher value

CCC(C)NC(=O)c1cn(C)c(=O)c2cc(OC)c(OC)cc12 (stereo not given)
inactive: growth inhibition [1] -6.39% | growth inhibition [2] -12.4% | viability increase [3] -3.24% | viability [4] 99.7% | inhibition [5] 1.1% | RAM network inhibition [6] 5.28%

COc1ccc(Oc2coc3c(CN(C)C)c(O)ccc3c2=O)cc1
inactive: growth inhibition [1] -5.32% | growth inhibition [2] -12.9% | viability increase [3] -7.46% | viability [4] 95.3% | inhibition [5] 0.075% | RAM network inhibition [6] -0.21%

CS(=O)(=O)N(CC(=O)N1CCCCCC1)c1cccc(Br)c1
inactive: growth inhibition [1] -9.19% | growth inhibition [2] -11.5% | viability increase [3] -2.75% | viability [4] 94.5% | inhibition [5] 1.21% | RAM network inhibition [6] 1.44%

O=C(C1CC1)N1CCc2cc(Br)cc(S(=O)(=O)N3CCCCCC3)c21
inactive: growth inhibition [1] -4% | growth inhibition [2] -6.99% | viability increase [3] -3.17% | viability [4] 82.1% | inhibition [5] 1.66% | RAM network inhibition [6] 5.99%

Cc1cc2nc3c(c(=O)n2[nH]1)CCCC3
inactive: growth inhibition [1] -6.41% | growth inhibition [2] 0.415% | viability increase [3] -1.07% | viability [4] 105% | inhibition [5] 1.09% | RAM network inhibition [6] -0.25%

COc1cc(NS(=O)(=O)c2ccc(NC(=O)COc3ccc(C)cc3)cc2)nc(OC)n1
inactive: growth inhibition [1] -14.3% | growth inhibition [2] -7.79% | viability increase [3] -1.12% | viability [4] 102% | inhibition [5] 1.73% | RAM network inhibition [6] 3.5%

Cc1cc(C(=O)NC(C)c2ccncc2)no1 (stereo not given)
inactive: growth inhibition [1] -12.9% | growth inhibition [2] 8.19% | viability increase [3] -2.15% | viability [4] 90.3% | inhibition [5] 1.55% | RAM network inhibition [6] 0.72%

Cc1noc(C)c1CSc1nnc(-c2cc(Cl)ccc2Cl)n1N
inactive: growth inhibition [1] 8.57% | growth inhibition [2] 8.54% | viability increase [3] -2.82% | viability [4] 95% | inhibition [5] 1.9% | RAM network inhibition [6] 2.06%

CCOC(=O)N1CCN(C(=O)C(CC(C)C)NC(=O)C2CCCCC2)CC1 (stereo not given)
inactive: growth inhibition [1] -11.7% | growth inhibition [2] -4.5% | viability increase [3] -2.13% | viability [4] 101% | inhibition [5] 0.455% | RAM network inhibition [6] 1.59%

COCCCNC(=O)c1cn(C)c(=O)c2cc(OC)c(OC)cc12
inactive: growth inhibition [1] -8.69% | growth inhibition [2] -8.96% | viability increase [3] -2.69% | viability [4] 103% | inhibition [5] 1.8% | RAM network inhibition [6] 0.56%

COC(=O)c1c(NC(=O)Cc2cccs2)sc(C)c1C
inactive: growth inhibition [1] 2.9% | growth inhibition [2] 6.72% | viability increase [3] -4.9% | viability [4] 87% | inhibition [5] 1.54% | RAM network inhibition [6] 9.13%

O/N=C1/C2C3CC4C5C3C1C5C1(OCCO1)C42 (stereo not given)
inactive: growth inhibition [1] -8.1% | growth inhibition [2] -16.9% | viability increase [3] -1.45% | viability [4] 99% | inhibition [5] 1.39% | RAM network inhibition [6] 3.89%

COc1ccc(C2C(C(=O)N3CCN(c4ccccc4F)CC3)c3ccccc3C(=O)N2C)cc1 (stereo not given)
inactive: growth inhibition [1] -12.2% | growth inhibition [2] -6.36% | viability increase [3] -5.64% | viability [4] 74.3% | inhibition [5] 1.3% | RAM network inhibition [6] 4.16%

Cc1onc(-c2ccccc2Cl)c1C(=O)N1CCN(c2cccc(Cl)c2)CC1
inactive: growth inhibition [1] -18.9% | growth inhibition [2] -13.7% | viability increase [3] -6.53% | inhibition [5] 2.73% | RAM network inhibition [6] 10.4%
active: viability [4] 22%

CCn1cc(C(=O)NCCCN2CC(C)CC(C)C2)c2cc(OC)c(OC)cc2c1=O (stereo not given)
inactive: growth inhibition [1] -15.8% | growth inhibition [2] -7.97% | viability increase [3] -2.98% | viability [4] 97.5% | inhibition [5] 1.03% | RAM network inhibition [6] 3.13%

COc1cc(C(=O)NCc2ccc3c(c2)OCO3)ccc1OCc1c(C)noc1C
inactive: growth inhibition [1] 2.15% | growth inhibition [2] -2.32% | viability increase [3] -1.5% | viability [4] 95.1% | inhibition [5] 2.5% | RAM network inhibition [6] 3.79%

CCc1cc(=O)oc2cc(OCC(=O)OC)c(Cl)cc12
inactive: growth inhibition [1] -4.85% | growth inhibition [2] 1.34% | viability increase [3] -2.39% | viability [4] 101% | inhibition [5] 0.695% | RAM network inhibition [6] 4.51%

Cn1cnnc1SCC(=O)c1ccco1
inactive: growth inhibition [1] -5.92% | growth inhibition [2] -3.4% | viability increase [3] -1.08% | viability [4] 106% | inhibition [5] 0.79% | RAM network inhibition [6] 3.27%

O=C(CCCOc1ccccc1)N1CCCc2ccccc21
inactive: growth inhibition [1] -0.835% | growth inhibition [2] -2.99% | viability increase [3] -2.01% | viability [4] 92.2% | inhibition [5] 0.825% | RAM network inhibition [6] 2.37%

COCCOC(=O)c1c(C)oc2ccc(OC(=O)c3cccs3)cc12
inactive: growth inhibition [1] -11.1% | growth inhibition [2] -17% | viability increase [3] 1.16% | viability [4] 104% | inhibition [5] 2.33% | RAM network inhibition [6] 6.79%

COc1cc(C(C)=O)ccc1OC(=O)C(C)N1C(=O)c2ccccc2C1=O (stereo not given)
inactive: growth inhibition [1] -17.5% | growth inhibition [2] -5.68% | viability increase [3] -2.73% | viability [4] 93.9% | inhibition [5] 1.02% | RAM network inhibition [6] 3.8%

NC(=O)CNC1CC(=O)N(CCc2ccccc2)C1=O (stereo not given)
inactive: growth inhibition [1] 2.06% | growth inhibition [2] 4.79% | viability increase [3] -2.49% | viability [4] 98.5% | inhibition [5] 0.77% | RAM network inhibition [6] 1.69%

COc1ccccc1-n1c(SCC(=O)Nc2nnc(C)s2)nc2c(c1=O)SCC2
inactive: growth inhibition [1] -5.29% | growth inhibition [2] 3.71% | viability increase [3] -3.7% | viability [4] 80.6% | inhibition [5] 0.81% | RAM network inhibition [6] 3.59%

COC(=O)CNC(=O)Cn1cnc2sc(C)c(S(=O)(=O)N3CCC(C)CC3)c2c1=O
inactive: growth inhibition [1] -2.79% | growth inhibition [2] 12.7% | viability increase [3] -3.93% | viability [4] 99.2% | inhibition [5] 1.11% | RAM network inhibition [6] 0.37%

O=C(CSc1nc2c(c(=O)n1-c1ccc(Cl)cc1)SCC2)N1CCCC1
inactive: growth inhibition [1] 1.32% | growth inhibition [2] 24.2% | viability increase [3] -4.23% | viability [4] 101% | inhibition [5] 1.31% | RAM network inhibition [6] 0.57%

COCCNC(=O)C1c2ccccc2C(=O)N(CCOC)C1c1ccc(F)cc1 (stereo not given)
inactive: growth inhibition [1] -6.02% | growth inhibition [2] 3.31% | viability increase [3] -2.15% | viability [4] 101% | inhibition [5] 1.29% | RAM network inhibition [6] 0.46%

COC(=O)CCc1nc2ccccc2[nH]c1=O
inactive: growth inhibition [1] -6.03% | growth inhibition [2] -5.04% | viability increase [3] -0.31% | viability [4] 100% | inhibition [5] 1.4% | RAM network inhibition [6] 2.15%

Cc1cc(C(=O)N2CCN(c3ccccn3)CC2)c(C)o1
inactive: growth inhibition [1] 9.65% | growth inhibition [2] -7.73% | viability increase [3] -5.92% | viability [4] 96.3% | inhibition [5] 0.945% | RAM network inhibition [6] 4.2%

O=S(=O)(Cc1ccccc1)N1CCc2ccccc2C1
inactive: growth inhibition [1] 2.65% | growth inhibition [2] -4.61% | viability increase [3] -0.66% | viability [4] 95.8% | inhibition [5] 3.92% | RAM network inhibition [6] 6.16%

CS(=O)(=O)NCCSCc1ccc(Cl)cc1
inactive: growth inhibition [1] -8.71% | growth inhibition [2] -3.54% | viability increase [3] -0.89% | viability [4] 97.9% | inhibition [5] 1.62% | RAM network inhibition [6] 4.47%

O=C(CSc1nc(-c2ccncc2)nn1CC(=O)N1CCCCC1)NC1CCCC1
inactive: growth inhibition [1] -4.01% | growth inhibition [2] -16.2% | viability increase [3] -4.19% | viability [4] 88% | inhibition [5] 1.07% | RAM network inhibition [6] -1.59%

C#CCN1C(=O)C(O)(CC(=O)c2ccc3c(c2)OCCO3)c2ccccc21 (stereo not given)
inactive: growth inhibition [1] -19% | growth inhibition [2] -18.4% | viability increase [3] -2.81% | viability [4] 49.2% | inhibition [5] 0.74% | RAM network inhibition [6] 6.75%

CCN1CCN(c2cc(C)c3cc(NC(=O)c4ccc5c(c4)OCO5)ccc3n2)CC1
inactive: growth inhibition [1] -12.3% | growth inhibition [2] -7.6% | viability increase [3] -8.06% | viability [4] 47.2% | inhibition [5] -0.365% | RAM network inhibition [6] 3.21%

COc1ccc(N2CCN(CCNC(=O)CCNS(=O)(=O)c3cccs3)CC2)cc1
inactive: growth inhibition [1] -5.45% | growth inhibition [2] -5.3% | viability increase [3] -0.82% | viability [4] 96.3% | inhibition [5] 1.71% | RAM network inhibition [6] 2.25%

CCOC(=O)CNS(=O)(=O)CCN1C(=O)c2ccccc2C1=O
inactive: growth inhibition [1] -8.36% | growth inhibition [2] -4.12% | viability increase [3] 0.26% | viability [4] 94.3% | inhibition [5] 2.52% | RAM network inhibition [6] 0.77%

CCCCC1CC(CSc2ncn[nH]2)OC1=O (stereo not given)
inactive: growth inhibition [1] -11.3% | growth inhibition [2] -7.68% | viability increase [3] 1.38% | viability [4] 98% | inhibition [5] 1.21% | RAM network inhibition [6] 0.01%

O=C(c1ccsc1)N1CCN(C(=O)c2cccs2)CC1
inactive: growth inhibition [1] -9.91% | growth inhibition [2] 2.31% | viability increase [3] 1.13% | viability [4] 107% | inhibition [5] 2.04% | RAM network inhibition [6] 0.97%

CCN(CC)S(=O)(=O)c1ccc2oc(C(=O)NCC3COc4ccccc4O3)c(C)c2c1 (stereo not given)
inactive: growth inhibition [1] -4.71% | growth inhibition [2] 1.48% | viability increase [3] -7.27% | viability [4] 56.5% | inhibition [5] 2.5% | RAM network inhibition [6] 4.96%

COc1ccc(C2C(C(=O)c3cccs3)=C(O)C(=O)N2c2nncs2)cc1 (stereo not given)
inactive: growth inhibition [1] -15.5% | growth inhibition [2] -14.4% | viability increase [3] -1.95% | viability [4] 102% | inhibition [5] 0.41% | RAM network inhibition [6] 2.46%

CS(=O)(=O)N(CC(=O)N1CCN(c2ccccc2F)CC1)c1cc(C(F)(F)F)ccc1Cl
inactive: growth inhibition [1] 1.93% | growth inhibition [2] 0.015% | viability increase [3] 0.43% | viability [4] 88.3% | inhibition [5] -0.485% | RAM network inhibition [6] 0.87%
